Activity, viability and IC50 data for three molecules are collected here from ChEMBL document CHEMBL1926559, “Metabolic and electrochemical mechanisms of dimeric naphthoquinones cytotoxicity in breast cancer cells” (Bioorg Med Chem, 2011).

The source made the active and inactive calls. The calls are words filed in the database; no cut-off is given here.

For test [1], the system named is MDA-MB-453. In words: Cytotoxicity against DCFDA-treated human MDA-MB-453 cells assessed as increase in ROS production after 30 mins by flow cytometric analysis. Format: functional. Put shortly: (§1)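 Cells preloaded with 5μM carboxy-DCFDA for 30 min, then exposed to 20 μM compound or DMSO for 2 h, collected and analysed by flow cytometry (488 nm excitation, 530 nm emission); percentage of fluorescent cells vs DMSO; triplicate samples, two separate experiments.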

Test [2] has as its system MCF7. The experiment in a line: Antiproliferative activity against human MCF7 cells assessed as cell survival at 50 uM by trypan blue exclusion assay relative to control. In kind it is functional. Particulars: read-out: Survival. Put shortly: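 MCF-7 cells kept in DMEM with 10% fetal bovine serum and 1% antibiotics at 37°C, 5% CO2, grown at 1×10⁵ cells/mL. Cells were exposed to DMSO vehicle or DMSO-dissolved compound. Viability was scored by trypan blue exclusion cell counts, done in triplicate and given as mean ± SD. Survival was expressed relative to the DMSO control.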

Test [3] concerns MDA-MB-453. The experiment in a line: Growth inhibition of human MDA-MB-453 cells by trypan blue exclusion assay. In kind it is functional, cell-based. Put shortly: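 Viability counted by trypan blue exclusion; cells grown at 1×10⁵ cells/mL, counts done in triplicate, mean ± SD relative to DMSO.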
In test [4] the test system is MDA-MB-453. The experiment in a line: Antiproliferative activity against human MDA-MB-453 cells assessed as decrease in ATP level in viable cells at 10 uM after 4 hrs by CellTiter-Glo luminescent assay relative to control. Format: functional. In short, it runs like this: (§2)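 10,000 cells per well, treated in sextuplet with DMSO or 5, 10, 20 or 50 μM for 4 h. ATP read by CellTiter-Glo luminescence, normalized to average count of viable trypan-blue-excluding cells per condition, expressed relative to DMSO.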

The subject of test [5] is MCF7. In words: Cytotoxicity against DCFDA-treated human MCF7 cells assessed as increase in ROS production […] by flow cytometric analysis. In kind it is functional, cell-based. In short, it runs like this:
as §1

Test [6] has as its system MDA-MB-453. The experiment in a line: Antiproliferative activity against human MDA-MB-453 cells assessed as decrease in ATP level in viable cells at 20 uM after 4 hrs by CellTiter-Glo luminescent assay relative to control. In kind it is functional. In short, it runs like this: as §2
Test [7] has as its system MDA-MB-453. The experiment in a line: Antiproliferative activity against human MDA-MB-453 cells assessed as decrease in ATP level in viable cells at >20 uM after 4 hrs by CellTiter-Glo luminescent assay relative to control. Format: functional, cell-based. In short, it runs like this: as §2
The subject of test [8] is MDA-MB-453. The experiment in a line: Antiproliferative activity against human MDA-MB-453 cells after 4 hrs by MTT assay. Format: functional, cell-based. In short, it runs like this: (§3)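 Cells in DMEM with 10% FBS and 1% antibiotics, 37°C, 5% CO2; equal numbers plated in three or more replicates, attached overnight, then exposed to 5, 10, 20 or 50 μM (DMSO vehicle) in complete medium for 4 h. Then 0.5 mg/ml MTT for 1 h, medium replaced with PBS, absorbance at 570 nm minus 690 nm background; compared to DMSO.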

Test [9] deals with MCF7. The experiment in a line: Antiproliferative activity against human MCF7 cells after 4 hrs by MTT assay. In kind it is functional, cell-based. In short, it runs like this:
as §3

Test [10] relates to MCF7. The experiment in a line: Antiproliferative activity against human MCF7 cells assessed as decrease in ATP level in viable cells after 4 hrs by CellTiter-Glo luminescent assay relative to control. Format: functional, cell-based. Put shortly:
as §2

The subject of test [11] is MCF7. The experiment in a line: Cytotoxicity against human MCF7 cells assessed as decrease in oxygen consumption at 20 uM by Clark-type oxygen electrode analysis. Format: functional, cell-based. Put shortly:
(§4)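 After 3 h exposure to 20 μM compound or DMSO, cells trypsinized, PBS-washed, pelleted; 5×10⁶ cells in 0.8 mL PBS with 10% FCS placed in a Clark-type oxygen electrode chamber to measure O2 consumption; duplicate experiments.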

For test [12], the system named is MDA-MB-453. In words: Cytotoxicity against human MDA-MB-453 cells assessed as decrease in oxygen consumption at 20 uM by Clark-type oxygen electrode analysis. In kind it is functional, cell-based. Put shortly: as §4

`O=C1C(O)=C(C2=C(Cl)C(=O)c3ccccc3C2=O)C(=O)c2ccccc21`: the Activity was 50% in the test with MDA-MB-453 [1], 53% with MDA-MB-453 [4], 60% in the test on MDA-MB-453 [6] and “Dose-dependent effect” in the test with MDA-MB-453 [8]. The viability at 50 µM in the test on MCF7 [2] came to 80%. In addition, the half-maximal inhibitory concentration (IC50) with MDA-MB-453 [3] came to 15 µM. The result in the test on MCF7 [5], with MDA-MB-453 [7], in the test with MCF7 [9], in the test on MCF7 [10] and with MCF7 [11] was inactive. The outcome in the test with MDA-MB-453 [12] was Active.
As for `COc1ccc2c(c1)C(=O)C(C1=C(Cl)C(=O)c3ccccc3C1=O)=C(O)C2=O`, the Activity with MDA-MB-453 [1] was 50%; with MDA-MB-453 [4], 37%; in the test with MDA-MB-453 [6] it was 60%; in the test on MDA-MB-453 [8], “Dose-dependent effect”. The viability at 50 µM in the test on MCF7 [2] amounted to 83%. Half-maximal inhibition with MDA-MB-453 [3] (IC50) was put at 17 µM. Besides, the result with MCF7 [5], with MDA-MB-453 [7], in the test with MCF7 [9], with MCF7 [10] and in the test on MCF7 [11] was inactive. The outcome in the test on MDA-MB-453 [12] was Active.
Turning to `CC(C)=CCC[C@]1(C)C=Cc2c(ccc3c2C(=O)C(O)=C(C2=C(Cl)C(=O)c4ccccc4C2=O)C3=O)O1`, the Activity in the test on MDA-MB-453 [1] was 50%; in the test on MDA-MB-453 [6], 27%; in the test with MDA-MB-453 [8], “Dose-dependent effect”. The viability at 50 µM in the test on MCF7 [2] came to 85%. The molecule also gave an IC50 in the test with MDA-MB-453 [3] of 34 µM. Further, the result with MDA-MB-453 [4], with MCF7 [5], with MDA-MB-453 [7], in the test with MCF7 [9], in the test on MCF7 [10] and in the test on MCF7 [11] was inactive. The result in the test with MDA-MB-453 [12] was Active.
